In ChEMBL document CHEMBL3112500, “Synthesis and biological evaluation of allylated and prenylated mono-carbonyl analogs of curcumin as anti-inflammatory agents” (Eur J Med Chem, 2014):
Active and inactive are the calls of the source. No cut-off for these calls is given here.

How the values were obtained:
RAW264.7 [1] = test: Antiinflammatory activity in mouse RAW264.7 cells assessed as inhibition of LPS-induced IL-6 release pretreated at 10 uM for 2 hrs prior LPS challenge measured after 22 hrs post challenge by ELISA; assay type: functional
Summary of the method: (§1)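 RAW 264.7 cells plated at 4.0 × 10⁵ per plate overnight (37 °C, 5% CO₂). Pretreated 2 h, then stimulated with LPS 0.5 µg/ml (in PBS) for 22 h. Medium TNF-α and IL-6 measured by ELISA, normalized to total cell protein (Bio-Rad assay) and expressed as percent of LPS control. Mean ± SE, 3–5 independent experiments.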

[2] = Cytotoxicity against human HL-7702 cells at 10 uM after 24 hrs by MTT assay; assay type: cell-based; settings: l02, 24 h
Summary of the method: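 HL-7702 cells, 5000 per well, in 1640 medium with 5% heat-inactivated serum, 37 °C, 5% CO₂. Compounds in DMSO, diluted in medium to final 10 µM, applied for 24 h. MTT (5 mg/ml in 0.9% NaCl) added for 3 h, then cells dissolved in DMSO and absorbance read at 570 nm.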

RAW264.7 [3] = test: Antiinflammatory activity in mouse RAW264.7 cells assessed as inhibition of LPS-induced TNFalpha release pretreated at 10 uM for 2 hrs prior LPS challenge measured after 22 hrs post challenge by ELISA; assay type: functional; summary of the method: as §1
RAW264.7 [4] = test: Antiinflammatory activity in mouse RAW264.7 cells assessed as inhibition of LPS-induced IL-6 release pretreated for 2 hrs prior LPS challenge measured after 22 hrs post challenge by ELISA; assay type: functional, cell-based
Summary of the method: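 Dose series in RAW 264.7 cells: pretreatment at 1.1, 3.3 and 10 µM for 2 h, then LPS 0.5 µg/ml for 22 h. Medium IL-6 determined by ELISA and normalized to total protein.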

RAW264.7 [5] = test: Antiinflammatory activity in mouse RAW264.7 cells assessed as inhibition of LPS-induced IL-1beta gene expression pretreated at 10 uM for 2 hrs prior LPS challenge measured after 6 hrs post challenge by RT-qPCR analysis; assay type: functional, cell-based
Summary of the method: (§2)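 RAW 264.7 cells in DMEM with 10% FBS, plated at 4.0 × 10⁵ per plate overnight at 37 °C, 5% CO₂. Pretreatment 2 h, then LPS 0.5 µg/ml for 6 h. IL-6, TNF-α and IL-1β mRNA quantified by RT-qPCR, normalized to β-actin mRNA and expressed as ratio to DMSO. Mean ± SD of 3–5 independent experiments.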

RAW264.7 [6] = test: Antiinflammatory activity in mouse RAW264.7 cells assessed as inhibition of LPS-induced TNF-alpha gene expression pretreated at 10 uM for 2 hrs prior LPS challenge measured after 6 hrs post challenge by RT-qPCR analysis; assay type: functional, cell-based; summary of the method: as §2
[7] = Chemical stability of the compound in phosphate buffer at pH 7.4 at 20 uM up to 25 mins by UV-visible absorption spectrum assay; assay type: physicochemical; settings: pH 7.4, 25 min
RAW264.7 [8] = test: Antiinflammatory activity in mouse RAW264.7 cells assessed as inhibition of LPS-induced IL-6 gene expression pretreated at 10 uM for 2 hrs prior LPS challenge measured after 6 hrs post challenge by RT-qPCR analysis; assay type: functional, cell-based; summary of the method: as §2
[9] = Chemical stability of the compound in phosphate buffer at pH 7.4 assessed as compound degradation at 20 uM up to 25 mins by UV-visible absorption spectrum assay; assay type: physicochemical; settings: read-out: Drug degradation
Mus musculus = test: Antiinflammatory activity in C57BL/6 mouse sepsis model assessed as increase in survival rate at 10 mg/kg, iv administered 15 mins prior LPS-challenge measured after 7 days; assay type: functional
Summary of the method: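 Male C57BL/6 mice (18–22 g) were dosed i.v. 15 min before i.p. LPS at 20 mg/kg. Drug solution was 2 mg/ml in macrogol 15 hydroxystearate (5–10%), with or without medium-chain triglycerides (0.5–2%). Controls received vehicle (10% solubilizer, 2% MCT). Survival was recorded every 12 h for 7 days; n = 9 per group.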

[10] = system: Peritoneal macrophage cell; test: Antiinflammatory activity in mouse peritoneal macrophages assessed as inhibition of LPS-induced IL6 protein expression pretreated for 2 hrs prior LPS challenge measured after 22 hrs post challenge by ELISA; assay type: functional, cell-based
Summary of the method: (§3)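 Peritoneal macrophages from ICR mice elicited by i.p. thioglycollate, collected by lavage with PBS containing 30 mM EDTA, in RPMI-1640, nonadherent cells washed off at 3 h. Plated at 4.0 × 10⁵ per 35 mm plate. Pretreatment 2 h, then LPS 0.5 µg/ml for 22 h. IL-6 and TNF-α in medium measured by ELISA, normalized to total protein. 3 independent experiments.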

[11] = system: Peritoneal macrophage cell; test: Antiinflammatory activity in mouse peritoneal macrophages assessed as inhibition of LPS-induced TNFalpha protein expression pretreated for 2 hrs prior LPS challenge measured after 22 hrs post challenge by ELISA; assay type: functional, cell-based; summary of the method: as §3

Row | Structure (SMILES) | inhibition at 10 µM (RAW264.7 [1]) | Activity [2] | further results
1 | C=CCOc1ccc(/C=C/C(=O)/C=C/c2ccc(OC)c(CC=C)c2)cc1 | 20% | Non-toxic | –
2 | CC(C)=CCOc1ccc(/C=C/C(=O)/C=C/c2ccc(OCC=C(C)C)cc2)cc1 | – | Non-toxic | –
3 | C=CCc1cc(/C=C/C(=O)/C=C/c2ccc(Br)cc2)ccc1OC | 20% | Non-toxic | –
4 | C=CCc1cc(/C=C/C(=O)/C=C/c2cc(F)ccc2OC)ccc1OC | 20% | Non-toxic | –
5 | COc1ccc(/C=C/C(=O)/C=C/c2ccc(OCC=C(C)C)cc2)cc1OC | 20% | Non-toxic | –
6 | C=CCc1cc(/C=C2\CC/C(=C\c3ccc(OC4CCCCO4)c(CC=C)c3)C2=O)ccc1OC1CCCCO1 (stereo not given) | – | Non-toxic | –
7 | C=CCc1cc(/C=C/C(=O)/C=C/c2c(F)cccc2Br)ccc1OC | 20% | Non-toxic | –
8 | COc1cc(/C=C2\CC/C(=C\c3ccc(OCC=C(C)C)c(OC)c3)C2=O)ccc1OCC=C(C)C | 20% | Non-toxic | –
9 | C=CCc1cc(/C=C/C(=O)/C=C/c2cc(F)ccc2F)ccc1OC | – | Non-toxic | –
10 | C=CCc1cc(/C=C/C(=O)/C=C/c2ccc3ccccc3c2)ccc1OC | 20% | Non-toxic | –
11 | C=CCc1cc(/C=C/C(=O)/C=C/c2cc(F)ccc2Br)ccc1OC | 20% | Non-toxic | inhibition (RAW264.7 [3]): Active; inhibition (RAW264.7 [4]): Dose-dependent effect; inhibition (RAW264.7 [5]): Active; inhibition (RAW264.7 [6]): Active; Stability [7]: Stable; inhibition (RAW264.7 [8]): Active
12 | C=CCOc1ccc(/C=C/C(=O)/C=C/c2ccc(OC)c(OC)c2)cc1 | – | Non-toxic | –
13 | C=CCc1cc(/C=C/C(=O)/C=C/c2ccccc2C(F)(F)F)ccc1OC | – | Non-toxic | –
14 | C=CCc1cc(/C=C/C(=O)/C=C/c2ccc(OC)c(OC)c2)ccc1O | 20% | Non-toxic | inhibition (RAW264.7 [4]): Dose-dependent effect; inhibition (RAW264.7 [5]): Active; inhibition (RAW264.7 [6]): Active; inhibition (RAW264.7 [8]): Active
15 | CC(C)=CCOc1ccc(/C=C2\CCC/C(=C\c3ccc(OCC=C(C)C)cc3)C2=O)cc1 | 20% | Non-toxic | –
16 | C=CCOc1ccc(/C=C/C(=O)/C=C/c2ccc(F)cc2)c(O)c1 | 20% | Non-toxic | –
17 | C=CCc1cc(/C=C/C(=O)/C=C/c2ccccc2Cl)ccc1OC | 20% | Non-toxic | –

Row | Structure (SMILES) | inhibition at 10 µM (RAW264.7 [1]) | Activity [2] | further results
18 | COc1cc(/C=C/C(=O)/C=C/c2ccc(OCC=C(C)C)c(OC)c2)ccc1OCC=C(C)C | 20% | Non-toxic | –
19 | C=CCc1cc(/C=C2\CC/C(=C\c3ccc(O)c(CC=C)c3)C2=O)ccc1O | 20% | Non-toxic | –
20 | C=CCc1cc(/C=C/C(=O)/C=C/c2ccc(N3CCOCC3)cc2)ccc1OC | 20% | Non-toxic | inhibition (RAW264.7 [4]): Dose-dependent effect; inhibition (RAW264.7 [5]): Active; inhibition (RAW264.7 [6]): Active; inhibition (RAW264.7 [8]): Active
21 | CC(C)=CCOc1ccc(/C=C2\CC/C(=C\c3ccc(OCC=C(C)C)cc3O)C2=O)c(O)c1 | 20% | Non-toxic | –
22 | C=CCc1cc(/C=C/C(=O)/C=C/c2ccc(C(F)(F)F)cc2)ccc1OC | 20% | Non-toxic | –
23 | C=CCc1cc(/C=C/C(=O)/C=C/c2cccc(Br)c2)ccc1OC | 20% | Non-toxic | –
24 | C=CCc1cc(/C=C/C(=O)/C=C/c2ccc(O)c(CC=C)c2)ccc1O | 96.4% | Non-toxic | inhibition (RAW264.7 [3]): Active; inhibition (RAW264.7 [4]): Dose-dependent effect; inhibition (RAW264.7 [5]): Active; inhibition (RAW264.7 [6]): Active; Stability [7]: Stable; inhibition (RAW264.7 [8]): Active
25 | C=CCc1cc(/C=C/C(=O)/C=C/c2ccc(OC(C)(C)C)cc2)ccc1OC | 20% | Non-toxic | –
26 | C=CCc1cc(/C=C/C(=O)/C=C/c2ccc(N3CCCCC3)cc2)ccc1OC | 20% | Non-toxic | –
27 | C=CCc1cc(/C=C/C(=O)/C=C/c2cccc(Cl)c2Cl)ccc1OC | 20% | Non-toxic | –
28 | COc1cc(/C=C/C(=O)CC(=O)/C=C/c2ccc(O)c(OC)c2)ccc1O [CURCUMIN] | 20% | Non-toxic | degraded at 25 min, 20 µM [9]: > 45%; inhibition (RAW264.7 [5]): Active; inhibition (RAW264.7 [6]): Active; inhibition (RAW264.7 [8]): Active
29 | C=CCc1cc(/C=C/C(=O)/C=C/c2ccc([N+](=O)[O-])cc2)ccc1O | 20% | Non-toxic | –
30 | C=CCc1cc(/C=C/C(=O)/C=C/c2cc(Br)ccc2Br)ccc1OC | 91.1% | Non-toxic | inhibition at 10 µM (RAW264.7 [3]): 67.5%; survival at 10 mg/kg (Mus musculus): 45%; inhibition (RAW264.7 [4]): Dose-dependent effect; inhibition [10]: Dose-dependent effect; inhibition (RAW264.7 [5]): Active; inhibition (RAW264.7 [6]): Active; Stability [7]: Stable; inhibition (RAW264.7 [8]): Active; inhibition [11]: Dose-dependent effect
31 | C=CCc1cc(/C=C/C(=O)/C=C/c2ccc(OC)c(OC)c2)ccc1OC | 20% | Non-toxic | –
32 | C=CCc1cc(/C=C/C(=O)/C=C/c2ccc(N(C)C)cc2)ccc1OC | 20% | Non-toxic | –
33 | C=CCOc1ccc(/C=C/C(=O)/C=C/c2ccc(OCC=C)cc2)cc1 | – | Non-toxic | –
34 | C=CCc1cc(/C=C/C(=O)/C=C/c2cc(OC)c(OC)cc2OC)ccc1OC | 20% | Non-toxic | inhibition (RAW264.7 [3]): Active; inhibition (RAW264.7 [4]): Dose-dependent effect; inhibition (RAW264.7 [5]): Active; inhibition (RAW264.7 [6]): Active; inhibition (RAW264.7 [8]): Active
